HSF-1 act: HSF-1 activators, primary screen, NIH3T3-HGL cells, MG132 stress, luminescence, single point. activation, % at 9 µM. NIH3T3-HGL HSF-1 luciferase reporter, 8 h; 100% = twice DMSO control signal. actives 1.7% (n = 300,000). AID 504408, 2011;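 active means mean replicate activation of at least 50% with a set share of replicates each reaching 50%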;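 further: 0% = median of the neutral control wells and 100% = twice that signal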
Wnt act: Wnt/beta-catenin pathway activators, primary screen, cell-based, plate reader, single point; Wnt/beta-catenin reporter cell assay, activator; activation, % at 9.35 µM; actives 1.2% (n = 300,000); AID 743398, 2014; in the data active means activation above about 30%, passing the limit was not always enough;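 further: 0% = neutral control wells and 100% = positive control wells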
SR-BI DiI inh: inhibitors of SR-BI mediated HDL lipid uptake, primary screen, ldlA[mSR-BI] cells, fluorescence, single point | AID 488896, 2010 | ldlA[mSR-BI] CHO cells, DiI-HDL uptake fluorescence, 3 h | actives 0.96% (n = 320,000) | inhibition, % at 12.5 µM;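 active means mean replicate inhibition of at least 70% and a set share of replicates each scoring 70 or more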;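 further: 0% = median of neutral control wells and 100% = median of positive control wells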
Target sequence (Q61009 whole entry, looked up): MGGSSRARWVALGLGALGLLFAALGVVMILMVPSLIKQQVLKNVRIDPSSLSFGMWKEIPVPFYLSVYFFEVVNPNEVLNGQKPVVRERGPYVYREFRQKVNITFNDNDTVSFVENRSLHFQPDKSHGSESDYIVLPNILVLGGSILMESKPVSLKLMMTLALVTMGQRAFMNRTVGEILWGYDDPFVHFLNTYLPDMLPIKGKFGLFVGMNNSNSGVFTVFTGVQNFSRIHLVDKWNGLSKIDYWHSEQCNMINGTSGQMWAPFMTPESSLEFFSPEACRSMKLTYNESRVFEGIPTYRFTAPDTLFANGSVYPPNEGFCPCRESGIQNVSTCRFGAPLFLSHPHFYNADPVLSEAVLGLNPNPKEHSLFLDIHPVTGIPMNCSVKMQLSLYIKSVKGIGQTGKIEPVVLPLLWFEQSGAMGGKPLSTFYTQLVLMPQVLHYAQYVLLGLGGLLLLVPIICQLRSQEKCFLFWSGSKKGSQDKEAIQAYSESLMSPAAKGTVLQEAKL
MITF act: activators of MITF-driven TRPM1 promoter reporter, primary screen, cell-based, SK-MEL-5, luciferase, single point. SK-MEL-5 TRPM1-promoter luciferase, 24 h; % of positive control, neutral wells = 0. activation, % at 12.5 µM. actives 0.75% (n = 300,000);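 active means mean activation of at least 80% with every replicate also reaching 80%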;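 further: 0% = neutral control wells and 100% = parthenolide positive control wells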
SR-BI DiI-HDL act: activators of SR-BI mediated DiI-HDL uptake, primary screen, ldlA[mSR-BI] CHO cells, DiI fluorescence; 3 h; 100 = double the neutral-control signal; activation, % at 12.5 µM; actives 0.096% (n = 320,000); AID 504775, 2011;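 active means mean replicate activation of at least 60% and every replicate at or above 60%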;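 further: 0% = median plate neutral-control signal and 100% = twice that signal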
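Assay system: CHO ldlA[mSR-BI] cells, LDL receptor-null, SR-BI overexpressing; medium: Ham's F12 with 0.5% BSA, HEPES 25 mM, pH 7.4; also added: DiI-HDL 10 µg/mL; timing: 3 h uptake period with compound, 37 °C; signal: DiI fluorescence, bottom read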
* marks the source's active call; other numbers are inactive results; u = inconclusive; x = no result given. Rows were chosen to be rich in hits. Some 3.6% of all compounds tested hit in one or more screens of this group.

SMILES	HSF-1 act	Wnt act	SR-BI DiI inh	MITF act	SR-BI DiI-HDL act
Cc1nc(NC(C)C)c2cnn(CCc3ccccc3)c2n1	54.1*	x	x	97.7*	x
CCOC(=O)c1sc(NC(=O)c2cccc(S(=O)(=O)N(CC)CC)c2)cc1C	-5.2	x	66.9	7.2	-66.9
CSCC[C@H](NC(=O)[C@@H]1Cc2ccccc2CN1)C(=O)NC1CCCCC1	-12.5	-1.7	-5.2	-0.6	5.2
CSc1ccc(/C=N/NC(=O)c2sccc2C)cc1	61.6*	12.1	9.1	26.6	-9.1
COc1cc(C)ccc1OCc1cc(C(=O)N(C)CCCN2CCOCC2)no1	-21.3	u	7.7	126.6*	-7.7
CN1CCN(c2ccc(NC(=O)C(C)(c3ccccc3)c3ccccc3)cc2)CC1	-5.1	-1.9	2.3	9.1	-2.3
CCC(=O)Nc1nnc(/C=C/c2ccc(OC)cc2)s1	29.6	34.0*	x	x	x
Cc1c(C(=O)NCc2ccc(C#N)cc2)sc(=O)n1Cc1ccccn1	x	-1.4	x	x	x
O=C(O)CCc1nc(-c2cccs2)no1	-0.7	x	-18.2	-7.3	18.2
Cc1ccsc1/C=C1\SC(N)=NC1=O	23.0	x	-20.6	4.6	20.6
Cc1c(C(=O)NCCC#N)sc(=O)n1Cc1ccc(C(=O)N(C)C)cc1	x	-3.3	x	x	x
O=C(CCc1ccccc1)Nc1ccc2ccccc2n1	92.3*	55.8*	4.8	100.3*	-4.8
CC(C)(CNC(=O)c1cccc(S(=O)(=O)N2CCCCC2)c1)N1CCOCC1	x	119.1*	x	x	x
COc1ccccc1NC(=S)N1CCN(c2cccc(C)c2C)CC1	-8.6	-1.1	-4.1	-0.2	4.1
CC(C(=O)NN=C(c1ccccc1)c1ccccc1)N1CCCC1 (configuration not stated)	55.0*	-1.4	-5.2	4.3	5.2
O=C(c1cc(-c2ccc(F)cc2)on1)N1CCCC1	61.5*	x	-29.2	9.9	29.2
CN(C)Cc1ccccc1-c1cccc2nccn12	x	-1.2	x	x	x
O=C(c1cc2cc(Br)ccc2[nH]1)N1CCc2ccccc21	14.3	4.5	-2.7	15.2	2.7
O=C(Nc1ccccc1F)c1ccc([N+](=O)[O-])s1	101.5*	12.4	-4.4	-32.6	4.4
NC(=O)Nc1ccc(C(=O)OCC(=O)Nc2cccc(S(=O)(=O)NC3=NCCC3)c2)cc1	x	-2.8	76.0*	3.8	-76.0
CC(C)C1=CC2C3C(=O)N(c4ccccc4)C(=O)C3C1C(=O)C2(C)O (configuration not stated)	x	-0.5	x	x	x
O=S(=O)(NCc1ccccn1)c1ccc2ccccc2c1	72.3*	0.9	11.6	11.9	-11.6
C[C@@H]1CN([C@@H](C)CO)C(=O)CCCn2nncc2CO[C@@H]1CN(C)S(=O)(=O)c1cn(C)cn1	x	0.1	x	x	x
O=C(/C=C/c1ccc(Cl)cc1Cl)Nc1cccc(S(=O)(=O)NC2=NCCC2)c1	62.6*	9.1	38.5	37.0	-38.5
CS(=O)(=O)c1ccc(C(=O)OCC(=O)NC23CC4CC(CC(C4)C2)C3)cc1[N+](=O)[O-]	51.0*	x	23.3	-46.8	-23.3
SMILES	HSF-1 act	Wnt act	SR-BI DiI inh	MITF act	SR-BI DiI-HDL act
S=C(Nc1ccc(-c2nc3ccccc3[nH]2)cc1)Nc1cccnc1	59.3*	24.9	2.2	34.8	-2.2
O=C(COC(=O)CC1c2ccccc2CCN1S(=O)(=O)c1ccc(F)cc1)Nc1ccccc1 (configuration not stated)	-8.0	x	-5.7	2.4	5.7
Cc1nc2c3cc(Cl)ccc3n(CCN3CCCCC3)c2s1	59.7*	x	63.4	-23.2	-63.4
CC(C)C[C@H]1CN(CCCC[C@H]2CNC(=O)C(=O)N2CCc2ccc(O)cc2)C(=O)C(=O)N1CCC1CCCCC1	x	-1.6	x	x	x
O=C(CSc1nn(-c2ccc(F)cc2)c(=S)s1)N1CCN(C(=O)c2ccco2)CC1	u	x	69.1	-8.7	-69.1
C#CCN(Cc1ccco1)C(=O)c1nnc2c3cc(OC)ccc3n(S(=O)(=O)c3ccc(OC)cc3)c2n1	x	-6.8	x	x	x
CC(C)n1c(-c2ccc(N(C)C)cc2)nc2ccccc21	x	x	87.6*	54.9	-87.6

Assay outcomes (PubChem)
